Measured values as given in ChEMBL document CHEMBL1128539, “Novel antagonists of platelet-activating factor. 2. Synthesis and structure-activity relationships of potent and long-acting heterofused [1,5]benzodiazepine and [1,4]diazepine derivatives of 2-methyl-1-phenylimidazo[4,5-c]pyridine” (J Med Chem, 1995).
Each block holds one molecule with its values, some of them ahead of it.

Tests used:
[1] = tested on: Canis familiaris; assay: Duration of action in Conscious Dog at a dose of […] po; assay type: ADME, organism-based, Canis lupus familiaris; design: dose 0.025 mg/kg, route oral; details: in vivo
[2] = tested on: Canis familiaris; assay: Duration of action in Conscious Dog at a dose of 0.05 mg/kg po; assay type: ADME, organism-based, Canis lupus familiaris; design: dose 0.05 mg/kg, route oral; details: in vivo
[3] = tested on: Canis familiaris; assay: Duration of action in Conscious Dog at a dose of 0.1 mg/kg po; assay type: ADME, organism-based, Canis lupus familiaris; design: dose 0.1 mg/kg, route oral; details: in vivo
[4] = tested on: Canis familiaris; assay: Duration of action in Conscious Dog at a dose of 0.2 mg/kg po; assay type: ADME, organism-based, Canis lupus familiaris; design: dose 0.2 mg/kg, route oral; details: in vivo
[5] = tested on: Canis familiaris; assay: Duration of action in Conscious dog at a dose of 0.2 mg/kg po; assay type: ADME, organism-based, Canis lupus familiaris; design: dose 0.2 mg/kg, route oral; details: in vivo
[6] = tested on: Canis familiaris; assay: Duration of action in Conscious Dog at a dose of 0.075 mg/kg po; assay type: ADME, organism-based, Canis lupus familiaris; design: dose 0.075 mg/kg, route oral; details: in vivo
[7] = tested on: Canis familiaris; assay: Duration of action in Conscious Dog at a dose of […] po; assay type: ADME, organism-based, Canis lupus familiaris; details: in vivo
[8] = tested on: Canis familiaris; assay: Duration of action in Conscious Dog at a dose of 0.3 mg/kg po; assay type: ADME, organism-based, Canis lupus familiaris; design: dose 0.3 mg/kg, route oral; details: in vivo
[9] = tested on: Canis familiaris; assay: Duration of action in Conscious Dog at a dose of 0.15 mg/kg po; assay type: ADME, organism-based, Canis lupus familiaris; design: dose 0.15 mg/kg, route oral; details: in vivo
[10] = tested on: Canis familiaris; assay: Duration of action in Conscious Dog at a dose of 0.5 mg/kg po; assay type: ADME, organism-based, Canis lupus familiaris; design: dose 0.5 mg/kg, route oral; details: in vivo
[11] = tested on: Canis familiaris; assay: Duration of action in Conscious Dog at 0.1 mg/kg po; assay type: ADME, organism-based, Canis lupus familiaris; design: dose 0.1 mg/kg, route oral; details: in vivo
Procedure, shortened: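 Conscious dogs. Before dosing, each dog's minimum PAF concentration giving irreversible whole-blood aggregation was set (30–50 nM). Compound was given by gavage in minimal 0.01 M HCl. Blood drawn 2 h later was challenged ex vivo with 10× (or 30×) that PAF level. If uninhibited, a larger second dose was given and blood resampled 2 h later. If inhibited, sampling continued until predose aggregation returned.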

[12] = target: Platelet-activating factor receptor (Oryctolagus cuniculus); assay: In vitro antagonist activity against platelet activating factor (PAF) receptor, using washed rabbit platelets

Structure (SMILES): Cc1nc2cnccc2n1-c1ccc(C2=Nc3c(-c4cccnc4)nn(C)c3N(C)C(=O)C2)cc1
- Duration of action [1]: 9 h
- Duration of action [2]: > 10 h

Structure (SMILES): Cc1nn(C)c2c1N=C(c1ccc(-n3c(C)nc4cnccc43)cc1)CC(=O)N2C
- Duration of action [4]: 4 h

Structure (SMILES): Cc1nc2cnccc2n1-c1ccc(C2=Nc3c(-c4ccccc4)nn(C)c3N(C)C(=O)C2)cc1
- Duration of action [3]: > 8 h

Structure (SMILES): Cc1nc2cnccc2n1-c1ccc(C2=Nc3cc(Cl)c(Cl)cc3-n3ccnc3C2)cc1
- Duration of action [5]: 7 h

Structure (SMILES): Cc1nc2cnccc2n1-c1ccc(C2=Nc3c(C4CCCCC4)nn(C)c3N(C)C(=O)C2)cc1
- Duration of action [1]: 0 h
- Duration of action [6]: 8 h

Structure (SMILES): CCOC(=O)C1=C(c2ccc(-n3c(C)nc4cnccc43)cc2)NC(C)=C(C(=O)Nc2ccccn2)C1c1ccccc1Cl (centres undefined)
- Duration of action [6]: 8 h

Structure (SMILES): Cc1nn(C)c2c1N=C(c1ccc(-n3c(C)nc4cnccc43)cc1)CC(=O)N2
- Duration of action [8]: 0 h

Structure (SMILES): Cc1cc(C)c2c(n1)NC(=O)CC(c1ccc(-n3c(C)nc4cnccc43)cc1)=N2
- Duration of action [9]: 0 h
- Duration of action [10]: < 8 h

Structure (SMILES): Cc1nn(C)c2c1NC(=O)CC(c1ccc(-n3c(C)nc4cnccc43)cc1)=N2
- Duration of action [9]: 0 h
- Duration of action [10]: > 8 h

Structure (SMILES): Cc1nnc2n1-c1sc3c(c1C(c1ccccc1Cl)=NC2)CC(C(=O)N1CCOCC1)C3 (centres undefined) [BEPAFANT]
- Duration of action [11]: 7 h
- IC50 [12]: 73 nM

Now from value to molecule:

- Duration of action [3]: 9 h
Structure (SMILES): Cc1cc(C)c2c(n1)N(C)C(=O)CC(c1ccc(-n3c(C)nc4cnccc43)cc1)=N2

- Duration of action [3]: 4 h
Structure (SMILES): CCN(CC)C(=O)c1cnc2c(c1)N=C(c1ccc(-n3c(C)nc4cnccc43)cc1)CC(=O)N2C

- Duration of action [7]: 2 h
Structure (SMILES): Cc1nc2cnccc2n1-c1ccc(C2=Nc3cc(C(=O)N4CCOCC4)cnc3N(C)C(=O)C2)cc1

- Duration of action [4]: 4 h
Structure (SMILES): Cc1nc2cnccc2n1-c1ccc(C2=Nc3cc(Br)cnc3N(C)C(=O)C2)cc1
